Results pooled from the literature.
Protocols differ between the studies behind these lines.
Cell line: HEK293
Observed: cell growth or viability

SMILES | assay | conditions | quantity | result
O=C(Nc1ccc([N+](=O)[O-])cc1)c1ccc(F)cc1 | resazurin | 48 h | CC50 | > 20 µM
CC(C)C[C@H](NC(=O)[C@H](Cc1ccccc1)NC(=O)c1cnccn1)B(O)O | resazurin | 48 h | CC50 | 0.008 µM
O=C(Nc1cccc([N+](=O)[O-])c1)c1cccc(C(F)(F)F)c1 | resazurin | 48 h | CC50 | > 20 µM
Cc1ccc(Cn2cc(C(=O)N/N=C/c3ccc([N+](=O)[O-])s3)c(=O)c3cc(Cl)c(Cl)cc32)cc1 | resazurin | 48 h | CC50 | > 20 µM
CCCc1cc(=O)oc2cc(OCc3cc(=O)c(O)co3)ccc12 | CCK-8 | 36 µM, 24 h | viability | 94%
O=C(Nc1ccc(C(F)(F)F)nn1)c1cccc(C(F)(F)F)c1 | resazurin | 48 h | CC50 | > 20 µM
O=C(N/N=C/c1ccc([N+](=O)[O-])o1)c1cn(Cc2ccccc2)c2ccc([N+](=O)[O-])cc2c1=O | resazurin | 48 h | CC50 | > 20 µM
Cn1cc2c3c1C(=O)C(NCCc1ccc(O)cc1)=CC3=[N+](C)CC2 | MTT | 72 h | CC50 | 0.23 µM
O=C(Nc1ccc(Cl)c(Cl)c1)c1cccc(C(F)(F)F)c1 | resazurin | 48 h | CC50 | 10.1 µM
Cn1cc2c3c1C(=O)C(NCCc1ccc(O)cc1)=CC3=NCC2 | MTT | 72 h | CC50 | 2.5 µM
O=C(Nc1cccc([N+](=O)[O-])c1)c1ccc(C(F)(F)F)cc1 | resazurin | 48 h | CC50 | > 20 µM
Cc1ccc(Cn2cc(C(=O)N/N=C/c3ccc([N+](=O)[O-])o3)c(=O)c3cc([N+](=O)[O-])ccc32)cc1 | resazurin | 48 h | CC50 | > 20 µM
O=C1C(NCCc2ccc(O)cc2)=CC2=NCCc3c[nH]c1c32 | MTT | 72 h | CC50 | 3 µM
O=C(N/N=C/c1ccc([N+](=O)[O-])o1)c1cn(Cc2ccccc2)c2ccccc2c1=O | resazurin | 48 h | CC50 | > 20 µM
COC1=CC2=[N+](C)CCc3c[nH]c(c32)C1=O | MTT | 72 h | CC50 | 12.5 µM
